Assay results from ChEMBL document CHEMBL1154855 (Eur J Med Chem, 2010).
Values after ≈ are worked out from the molar mass of the structure shown.

Legend:
[1] = (§1) Cytotoxicity against VSV infected human HeLa cells by trypan blue exclusion method; format: cell-based; conditions: HeLa cells infected with VSV
Procedure, shortened: (§2)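 Uninfected confluent cultures were run in parallel with the infected cultures. Medium was replaced by 1 ml maintenance medium with serial compound concentrations; cell controls received no compound. Cultures were incubated at 37 °C. After 2 and 7 days, compound was withdrawn and viability was determined by trypan blue exclusion.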

[2] = (§3) Cytotoxicity against Human coxsackievirus B4 infected human HeLa cells by trypan blue exclusion method; format: cell-based; conditions: HeLa cells infected with human coxsackievirus B4; procedure, shortened: as §2
[3] = (§4) Cytotoxicity against Respiratory syncytial virus infected human HeLa cells by trypan blue exclusion method; format: cell-based; conditions: HeLa cells infected with respiratory syncytial virus; procedure, shortened: as §2
[4] = (§5) Cytotoxicity against Herpes simplex virus 1 KOS infected HEL cells by trypan blue exclusion method; format: cell-based; conditions: human, HEL cells infected with herpes simplex virus 1 KOS; procedure, shortened: as §2
[5] = (§6) Cytotoxicity against Herpes simplex virus 2 G infected HEL cells by trypan blue exclusion method; format: cell-based; conditions: human, HEL cells infected with herpes simplex virus 2 G; procedure, shortened: as §2
[6] = (§7) Cytotoxicity against Vaccinia virus infected HEL cells by trypan blue exclusion method; format: cell-based; conditions: human, HEL cells infected with vaccinia virus; procedure, shortened: as §2
[7] = (§8) Cytotoxicity against VSV infected HEL cells by trypan blue exclusion method; format: cell-based; conditions: human, HEL cells infected with VSV; procedure, shortened: as §2
[8] = (§9) Cytotoxicity against PIV 3 infected african green monkey Vero cells by trypan blue exclusion method; format: cell-based; conditions: chlorocebus sabaeus, Vero cells infected with PIV 3; procedure, shortened: as §2
[9] = (§10) Cytotoxicity against Reovirus 1 infected african green monkey Vero cells by trypan blue exclusion method; format: cell-based; conditions: chlorocebus sabaeus, Vero cells infected with reovirus 1; procedure, shortened: as §2
[10] = (§11) Cytotoxicity against Sindbis virus infected african green monkey Vero cells by trypan blue exclusion method; format: cell-based; conditions: chlorocebus sabaeus, Vero cells infected with Sindbis virus; procedure, shortened: as §2
[11] = (§12) Cytotoxicity against Human coxsackievirus B4 infected african green monkey Vero cells by trypan blue exclusion method; format: cell-based; conditions: chlorocebus sabaeus, Vero cells infected with human coxsackievirus B4; procedure, shortened: as §2
[12] = (§13) Cytotoxicity against Punta Toro virus infected african green monkey Vero cells by trypan blue exclusion method; format: cell-based; conditions: chlorocebus sabaeus, Vero cells infected with Punta Toro virus; procedure, shortened: as §2
Coxsackievirus B4 [13] = experiment: Antiviral activity against Human coxsackievirus B4 infected in human HeLa cells assessed as protection from virus-induced cytopathogenicity after 2 days by MTT assay; format: functional, organism-based; conditions: Enterovirus B, 48 h
[14] = system: Respiratory syncytial virus; experiment: Antiviral activity against Respiratory syncytial virus infected in human HeLa cells assessed as protection from virus-induced cytopathogenicity after 4 days by MTT assay; format: functional, organism-based; conditions: 96 h
Human alphaherpesvirus 1 [15] = experiment: Antiviral activity against Herpes simplex virus 1 KOS infected in HEL cells assessed as protection from virus-induced cytopathogenicity after 2 to 3 days by MTT assay; format: functional, organism-based; conditions: Human alphaherpesvirus 1, KOS
Human alphaherpesvirus 2 = experiment: Antiviral activity against Herpes simplex virus 2 G infected in HEL cells assessed as protection from virus-induced cytopathogenicity after 2 to 3 days by MTT assay; format: functional, organism-based; conditions: Human alphaherpesvirus 2, strain G
[16] = system: Vesicular stomatitis virus; experiment: Antiviral activity against VSV infected in HEL cells assessed as protection from virus-induced cytopathogenicity after 1 to 2 days by MTT assay; format: functional, organism-based
Human alphaherpesvirus 1 [17] = experiment: Antiviral activity against acyclovir-sensitive Herpes simplex virus 1 KOS infected in HEL cells assessed as protection from virus-induced cytopathogenicity after 2 to 3 days by MTT assay; format: functional, organism-based; conditions: Human alphaherpesvirus 1, KOS
Human respirovirus 3 = experiment: Antiviral activity against PIV 3 infected in african green monkey Vero cells assessed as protection from virus-induced cytopathogenicity after 6 to 7 days by MTT assay; format: functional, organism-based; conditions: Human respirovirus 3, Vero
Sindbis virus = experiment: Antiviral activity against Sindbis virus infected in african green monkey Vero cells assessed as protection from virus-induced cytopathogenicity after 2 to 3 days by MTT assay; format: functional, organism-based
Coxsackievirus B4 [18] = experiment: Antiviral activity against Human coxsackievirus B4 infected in african green monkey Vero cells assessed as protection from virus-induced cytopathogenicity after 2 days by MTT assay; format: functional, organism-based; conditions: Enterovirus B, 48 h
Influenza A virus [19] = experiment: Antiviral activity against Influenza A virus H1N1 infected in MDCK cells assessed as protection from virus-induced cytopathogenicity after 6 to 7 days by MTT assay; format: functional, organism-based
[20] = system: Human immunodeficiency virus 1; experiment: Antiviral activity against HIV1 3B-infected in human MT4 cells assessed as protection from virus-induced cytopathogenicity after 5 days by MTT assay; format: functional, organism-based; conditions: Human immunodeficiency virus 1, 3B, MT4, 120 h
Procedure, shortened: (§14)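 MT-4 cells at 3 × 10^4 per well were infected with HIV (IIIB or ROD) at 50% cell culture infective doses. Graded compound concentrations were added immediately after infection. Plates were incubated for 5 days at 37 °C and viable cells were counted by MTT.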

[21] = system: Human immunodeficiency virus 2; experiment: Antiviral activity against HIV2 ROD infected in human MT4 cells assessed as protection from virus-induced cytopathogenicity after 5 days by MTT assay; format: functional, organism-based; conditions: Human immunodeficiency virus 2, ISOLATE ROD, MT4, 120 h; procedure, shortened: as §14
[22] = Cytotoxicity against HIV2 ROD infected human MT4 cells by MTT assay; format: cell-based; conditions: MT4 cells infected with HIV-2 ROD
Procedure, shortened: (§15)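 MT-4 cells (3 × 10^4 per well) were cultured in microdilution trays with various concentrations of compound, then incubated 5 days at 37 °C, and viable cell number was read by MTT.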

[23] = Selectivity index, ratio of CC50 for HIV2 ROD infected human MT4 cells to IC50 for […] ROD; format: functional
HeLa [24] = experiment: as §1; format: cell-based; conditions: hela; procedure, shortened: as §2
HeLa [25] = experiment: as §3; format: cell-based; conditions: hela; procedure, shortened: as §2
HeLa [26] = experiment: as §4; format: cell-based; conditions: hela; procedure, shortened: as §2
HEL [27] = experiment: as §5; format: cell-based; conditions: human, hel; procedure, shortened: as §2
HEL [28] = experiment: as §6; format: cell-based; conditions: human, hel; procedure, shortened: as §2
HEL [29] = experiment: as §7; format: cell-based; conditions: human, hel; procedure, shortened: as §2
HEL [30] = experiment: as §8; format: cell-based; conditions: human, hel; procedure, shortened: as §2
HEL [31] = experiment: Cytotoxicity against acyclovir-sensitive Herpes simplex virus 1 KOS infected HEL cells by trypan blue exclusion method; format: cell-based; conditions: human; procedure, shortened: as §2
Vero [32] = experiment: as §9; format: cell-based; conditions: chlorocebus sabaeus, vero; procedure, shortened: as §2
Vero [33] = experiment: as §10; format: cell-based; conditions: chlorocebus sabaeus, vero; procedure, shortened: as §2
Vero [34] = experiment: as §11; format: cell-based; conditions: chlorocebus sabaeus, vero; procedure, shortened: as §2
Vero [35] = experiment: as §12; format: cell-based; conditions: chlorocebus sabaeus, vero; procedure, shortened: as §2
Vero [36] = experiment: as §13; format: cell-based; conditions: chlorocebus sabaeus, vero; procedure, shortened: as §2
[37] = Cytotoxicity against Feline coronavirus infected cat CRFK cells by trypan blue exclusion method; format: cell-based, Felis catus; conditions: crfk; procedure, shortened: as §2
[38] = Cytotoxicity against Feline herpesvirus infected cat CRFK cells by trypan blue exclusion method; format: cell-based, Felis catus; conditions: crfk; procedure, shortened: as §2
MDCK [39] = experiment: Cytotoxicity against Influenza A virus subtype H3N2 infected MDCK cells by trypan blue exclusion method; format: cell-based, Canis lupus familiaris; conditions: dog
MDCK [40] = experiment: Cytotoxicity against Influenza B virus infected MDCK cells by trypan blue exclusion method; format: cell-based, Canis lupus familiaris; conditions: dog
[41] = Cytotoxicity against HIV1 3B-infected human MT4 cells by MTT assay; format: cell-based; conditions: MT4 cells infected with HIV-1 3B; procedure, shortened: as §15
[42] = system: Mammalian orthoreovirus 1; experiment: Antiviral activity against Reovirus 1 infected in african green monkey Vero cells assessed as protection from virus-induced cytopathogenicity after 6 to 7 days by MTT assay; format: functional, organism-based; conditions: Mammalian orthoreovirus 1, Vero
[43] = system: Vesicular stomatitis virus; experiment: Antiviral activity against VSV infected in human HeLa cells assessed as protection from virus-induced cytopathogenicity after 1 to 2 days by MTT assay; format: functional, organism-based
Streptococcus viridans = experiment: Antibacterial activity against Streptococcus viridans after 24 hrs by broth microdilution method; format: functional
Procedure, shortened: (§16)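 Clinical isolates. Each dilution received 100 μl of 0.5 McFarland fresh culture. Solvent (DMSO), growth and standard controls were included. Tubes were incubated at 37 °C for 24 h. MIC is the highest dilution showing no turbidity. Tests were run in triplicate, with at least two repetitions.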

Escherichia coli = experiment: Antibacterial activity against Escherichia coli after 24 hrs by broth microdilution method; format: functional; procedure, shortened: as §16
Klebsiella pneumoniae = experiment: Antibacterial activity against Klebsiella pneumoniae after 24 hrs by broth microdilution method; format: functional; procedure, shortened: as §16
Proteus mirabilis = experiment: Antibacterial activity against Proteus mirabilis after 24 hrs by broth microdilution method; format: functional; procedure, shortened: as §16
Punta Toro virus = experiment: Antiviral activity against Punta Toro virus infected in african green monkey Vero cells assessed as protection from virus-induced cytopathogenicity by MTT assay; format: functional, organism-based
Feline coronavirus = experiment: Antiviral activity against Feline coronavirus infected in cat CRFK cells assessed as protection from virus-induced cytopathogenicity by MTT assay; format: functional, organism-based; conditions: Alphacoronavirus 1, CRFK
Felid alphaherpesvirus 1 = experiment: Antiviral activity against Feline herpesvirus infected in cat CRFK cells assessed as protection from virus-induced cytopathogenicity by MTT assay; format: functional, organism-based; conditions: Felid alphaherpesvirus 1, CRFK
Influenza A virus [44] = experiment: Antiviral activity against Influenza A virus H3N2 infected in MDCK cells assessed as protection from virus-induced cytopathogenicity after 6 to 7 days by MTT assay; format: functional, organism-based
Influenza B virus = experiment: Antiviral activity against Influenza B virus infected in MDCK cells assessed as protection from virus-induced cytopathogenicity after 6 to 7 days by MTT assay; format: functional, organism-based
in vitro = conditions: human, HeLa cells

In the case of `NC(=O)c1ncn([C@@H]2O[C@H](CO)[C@@H](O)[C@H]2O)n1` [RIBAVIRIN], the CC50 [1] is reported as over 250000 nM, the CC50 [2] is reported as over 250000 nM and the CC50 [3] is reported as over 250000 nM. For the same molecule, the CC50 [4] was over 250000 nM, the CC50 [5] was over 250000 nM and the CC50 [6] was over 250000 nM. It also gave a CC50 [7] of over 250000 nM, a CC50 [8] of over 250000 nM and a CC50 [9] of over 250000 nM. For the same molecule, the CC50 [10] was over 250000 nM, the CC50 [11] was over 250000 nM and the CC50 [12] was over 250000 nM. For the same molecule, the EC50 (Coxsackievirus B4 [13]) was 30000 nM, the EC50 [14] was 30000 nM and the EC50 (Human alphaherpesvirus 1 [15]) was 10000 nM. For the same molecule, the EC50 (Human alphaherpesvirus 2) was 50000 nM, the EC50 [16] was over 250000 nM and the EC50 (Human alphaherpesvirus 1 [17]) was 125000 nM. It also gave an EC50 (Human respirovirus 3) of 95000 nM, an EC50 (Sindbis virus) of 111000 nM and an EC50 (Coxsackievirus B4 [18]) of over 250000 nM. The EC50 (Influenza A virus [19]) was 7000 nM.
`COc1cc(/C=C/C(=O)CC(=O)/C=C/c2ccc(OC(=O)[C@H](Cc3ccccc3)NC(=O)[C@@H](N)Cc3c[nH]c4ccccc34)c(OC)c2)ccc1OC(=O)[C@H](Cc1ccccc1)NC(=O)[C@@H](N)Cc1c[nH]c2ccccc12` showed an IC50 [20] of 94 nM, an IC50 [21] of 107 nM and a CC50 [22] of over 107 nM. The “Ratio CC50/IC50” value [23] was under 1, the CC50 (HeLa [24]) was 96 nM and the CC50 (HeLa [25]) was 96 nM. For the same molecule, the CC50 (HeLa [26]) was 96 nM, the CC50 (HEL [27]) was 96 nM and the CC50 (HEL [28]) was 19 nM. For the same molecule, the CC50 (HEL [29]) was 19 nM, the CC50 (HEL [30]) was 19 nM and the CC50 (HEL [31]) was 19 nM. It also gave a CC50 (Vero [32]) of 19 nM, a CC50 (Vero [33]) of 96 nM and a CC50 (Vero [34]) of 96 nM. For the same molecule, the CC50 (Vero [35]) was 96 nM, the CC50 (Vero [36]) was 96 nM and the CC50 [37] was over 96 nM. The CC50 [38] was over 96 nM, the CC50 (MDCK [39]) was 46 nM and the CC50 (MDCK [40]) was 46 nM. For the same molecule, the CC50 [41] was over 94 nM, the EC50 (Coxsackievirus B4 [13]) was over 19 nM and the EC50 [42] was over 19 nM. For the same molecule, the EC50 [43] was 11 nM, the MIC (Streptococcus viridans) was 0.43 µM (≈ 0.445 µg/mL) and the MIC (Escherichia coli) was 0.43 µM (≈ 0.445 µg/mL). The MIC (Klebsiella pneumoniae) was 0.43 µM (≈ 0.445 µg/mL), the MIC (Proteus mirabilis) was 0.43 µM (≈ 0.445 µg/mL) and the EC50 [14] was over 19 nM. For the same molecule, the EC50 (Human alphaherpesvirus 1 [15]) was over 19 nM, the EC50 (Human alphaherpesvirus 2) was over 38 nM and the EC50 [16] was over 38 nM. The EC50 (Human alphaherpesvirus 1 [17]) was over 38 nM, the EC50 (Human respirovirus 3) was over 38 nM and the EC50 (Sindbis virus) was over 19 nM. The EC50 (Coxsackievirus B4 [18]) was over 19 nM, the EC50 (Punta Toro virus) was over 19 nM and the EC50 (Feline coronavirus) was over 96 nM. For the same molecule, the EC50 (Felid alphaherpesvirus 1) was over 96 nM, the EC50 (Influenza A virus [19]) was over 96 nM and the EC50 (Influenza A virus [44]) was over 96 nM. It also gave an EC50 (Influenza B virus) of over 96 nM and a selectivity ratio (in vitro) of 9.
